Measurements as given in ChEMBL document CHEMBL2021852 (ACS Med Chem Lett, 2011).

Columns and labels:
[1] = Half life in rat at […], iv; format: ADME, organism-based; design: dose 1.5 mg/kg, route intravenous; conditions: in vivo
[2] = Half life in cynomolgus monkey at 1 mg/kg, iv; format: ADME, organism-based, Macaca fascicularis; design: dose 1 mg/kg, route intravenous; conditions: in vivo
Outline: (§1)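 Compounds were dosed as fumarate salts in separate intravenous and oral arms. Oral AUC(0–t), IV half-life, IV clearance, Vss and oral bioavailability (F) were derived from the plasma levels.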

[3] = Clearance in rat at […], iv; format: ADME, organism-based; design: dose 1.5 mg/kg, route intravenous; conditions: in vivo
[4] = Oral bioavailability in rat at 8.2 mg/kg; format: ADME, organism-based; conditions: in vivo; outline: as §1
[5] = AUC (0 to t) in cynomolgus monkey at 2 mg/kg, po; format: ADME, organism-based, Macaca fascicularis; design: dose 2 mg/kg, route oral; conditions: plasma; outline: as §1
[6] = AUC (0 to t) in rat at 8.2 mg/kg, po; format: ADME, organism-based; design: dose 8.2 mg/kg, route oral; conditions: plasma; outline: as §1
[7] = Volume of distribution at steady state in cynomolgus monkey at 1 mg/kg, iv and 2 mg/kg, po; format: ADME, organism-based, Macaca fascicularis; conditions: in vivo, read-out: Vdss; outline: as §1
[8] = Oral bioavailability in cynomolgus monkey at 2 mg/kg; format: ADME, organism-based, Macaca fascicularis; conditions: in vivo; outline: as §1
[9] = Clearance in cynomolgus monkey at 1 mg/kg, iv; format: ADME, organism-based, Macaca fascicularis; design: dose 1 mg/kg, route intravenous; conditions: in vivo; outline: as §1
[10] = Volume of distribution at steady state in rat at […], iv and 8.2 mg/kg, po; format: ADME, organism-based; conditions: in vivo, read-out: Vdss
Cytochrome P450 3A4 = Cytochrome P450 3A4 (Homo sapiens, UniProt P08684); assay: Inhibition of CYP3A4 using testosterone as substrate in human liver microsome for 20 mins by HPLC analysis; format: ADME, microsomes
Chain of Cytochrome P450 3A4 (P08684 whole entry): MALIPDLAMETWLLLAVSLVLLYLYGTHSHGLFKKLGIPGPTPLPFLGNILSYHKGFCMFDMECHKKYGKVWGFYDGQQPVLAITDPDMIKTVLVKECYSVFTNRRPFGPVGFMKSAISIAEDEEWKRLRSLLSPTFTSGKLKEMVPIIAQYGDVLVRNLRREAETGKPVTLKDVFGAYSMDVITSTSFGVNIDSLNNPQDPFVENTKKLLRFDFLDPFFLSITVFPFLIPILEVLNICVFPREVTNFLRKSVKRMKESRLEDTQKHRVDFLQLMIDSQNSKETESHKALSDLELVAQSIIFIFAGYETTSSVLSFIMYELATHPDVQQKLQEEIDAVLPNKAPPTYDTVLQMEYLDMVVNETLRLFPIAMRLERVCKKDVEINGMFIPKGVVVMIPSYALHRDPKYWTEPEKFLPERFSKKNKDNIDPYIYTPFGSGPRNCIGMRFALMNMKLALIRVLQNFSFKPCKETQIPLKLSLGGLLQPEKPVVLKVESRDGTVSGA
Outline: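 CYP3A4 inhibition measured in human liver microsomes; IC50 is the average of at least two replicates.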

Renin [11] = target: T1, Renin (Homo sapiens, UniProt P00797); assay: Inhibition of human recombinant renin using H-Asp-Arg-Val-Tyr-Ile-His-Pro-Phe-His-Leu-Val-Ile-His-Asn-OH as substrate assessed as formation of angiotensin1 product after 2 hrs by competive radioimmunoassay
T1 sequence (P00797 whole entry): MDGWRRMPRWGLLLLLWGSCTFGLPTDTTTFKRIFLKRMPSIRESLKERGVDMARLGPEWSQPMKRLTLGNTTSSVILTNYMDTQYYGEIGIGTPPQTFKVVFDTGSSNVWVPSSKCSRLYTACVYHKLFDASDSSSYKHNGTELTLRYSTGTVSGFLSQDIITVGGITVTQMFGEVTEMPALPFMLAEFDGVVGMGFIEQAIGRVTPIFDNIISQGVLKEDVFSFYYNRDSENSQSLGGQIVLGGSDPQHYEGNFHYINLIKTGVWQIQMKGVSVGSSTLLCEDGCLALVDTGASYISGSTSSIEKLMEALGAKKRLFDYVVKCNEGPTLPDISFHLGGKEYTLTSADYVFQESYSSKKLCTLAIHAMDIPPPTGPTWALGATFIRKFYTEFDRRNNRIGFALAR
Outline: (§2)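 Purified recombinant human renin measured in buffer; each value is the average of at least two replicates.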

Renin [12] = target: T1, Renin; assay: Inhibition of human recombinant renin using DABCYL-gamma-Abu-Ile-His-Pro-Phe-His-Leu-Val-Ile-His-Thr-EDANS as substrate for 60 mins by fluorimetry; outline: as §2
Renin [13] = target: T1, Renin; assay: Inhibition of renin in human plasma assessed as formation of angiotensin1 product after 90 mins by competitive radioimmunoassay
Outline: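 IC50 for renin inhibition determined in the presence of human plasma; each value is the average of at least two replicates.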

[14] = Clearance in rat at 0.8 mg/kg, iv; format: ADME, organism-based; design: dose 0.8 mg/kg, route intravenous; conditions: in vivo; outline: as §1
[15] = Half life in rat at 0.8 mg/kg, iv; format: ADME, organism-based; design: dose 0.8 mg/kg, route intravenous; conditions: in vivo; outline: as §1
[16] = Oral bioavailability in rat at 4 mg/kg; format: ADME, organism-based; conditions: in vivo; outline: as §1
[17] = AUC (0 to t) in rat at 4 mg/kg, po; format: ADME, organism-based; design: dose 4 mg/kg, route oral; conditions: plasma; outline: as §1
[18] = Volume of distribution at steady state in rat at 0.8 mg/kg, iv and 4 mg/kg, po; format: ADME, organism-based; conditions: in vivo, read-out: Vdss; outline: as §1
[19] = Volume of distribution at steady state in rat at 1.6 mg/kg, iv and 8 mg/kg, po; format: ADME, organism-based; conditions: in vivo, read-out: Vdss; outline: as §1
[20] = Volume of distribution at steady state in cynomolgus monkey at 1 mg/kg, iv and 1 mg/kg, po; format: ADME, organism-based, Macaca fascicularis; conditions: in vivo, read-out: Vdss; outline: as §1
[21] = AUC (0 to t) in cynomolgus monkey at 1 mg/kg, po; format: ADME, organism-based, Macaca fascicularis; design: dose 1 mg/kg, route oral; conditions: plasma; outline: as §1
[22] = Clearance in rat at 1.6 mg/kg, iv; format: ADME, organism-based; design: dose 1.6 mg/kg, route intravenous; conditions: in vivo; outline: as §1
[23] = AUC (0 to t) in rat at 8 mg/kg, po; format: ADME, organism-based; design: dose 8 mg/kg, route oral; conditions: plasma; outline: as §1
[24] = Oral bioavailability in rat at 8 mg/kg; format: ADME, organism-based; conditions: in vivo
Outline: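 Rats given compound as the fumarate salt, intravenously and by mouth in separate arms. Oral AUC(0–t), IV half-life, IV clearance, Vss and F were tabulated. The oral dose was 8.0 mg/kg, paired with an IV dose of 1.6 mg/kg.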

[25] = Half life in rat at 1.6 mg/kg, iv; format: ADME, organism-based; design: dose 1.6 mg/kg, route intravenous; conditions: in vivo; outline: as §1
[26] = Oral bioavailability in cynomolgus monkey at 1 mg/kg; format: ADME, organism-based, Macaca fascicularis; conditions: in vivo; outline: as §1

CNC[C@H](C[C@H]1CCCOC1)NC(=O)N1CCC[C@@H]([C@@H](OCCNC(=O)OC)c2cccc(Cl)c2)C1.O=C(O)/C=C/C(=O)O
half-life [1]: 18.3 h | half-life [2]: 14 h | clearance [3]: 48 mL/min/kg | bioavailability [4]: 7.5% | AUC(0-t) [5]: 172 ng·h/mL | AUC(0-t) [6]: 167 ng·h/mL | Vd [7]: 5 L/kg | bioavailability [8]: 5.3% | clearance [9]: 9.5 mL/min/kg | Vd [10]: 39 L/kg

CNC[C@H](CC1CCCCC1)NC(=O)N1CCC[C@@H]([C@@H](OCCNC(=O)OC)c2cccc(Cl)c2)C1
IC50 (Cytochrome P450 3A4): 4600 nM

CNC[C@H](CC1CCOCC1)NC(=O)N1CCC[C@@H]([C@@H](OCCNC(=O)OC)c2cccc(Cl)c2)C1
IC50 (Renin [11]): 1.7 nM | IC50 (Renin [12]): 6.2 nM | IC50 (Cytochrome P450 3A4): > 30000 nM | IC50 (Renin [13]): 13.1 nM

CNC[C@H](C[C@@H]1CCCOC1)NC(=O)N1CCC[C@@H]([C@@H](OCCNC(=O)OC)c2cccc(Cl)c2)C1
IC50 (Renin [11]): 2.7 nM | IC50 (Renin [12]): 5.5 nM | IC50 (Renin [13]): 4.5 nM

COCCCC[C@@](O)(c1cccc(Cl)c1F)[C@@H]1CCCN(C(=O)NC[C@@H](N)CC2CCCCC2)C1
IC50 (Renin [11]): 0.27 nM | IC50 (Renin [12]): 2.2 nM | IC50 (Cytochrome P450 3A4): 2910 nM | IC50 (Renin [13]): 69 nM

COCCCC[C@@](O)(c1cccc(Cl)c1F)[C@@H]1CCCN(C(=O)NC[C@@H](N)CC2CCCCC2)C1.O=C(O)/C=C/C(=O)O
clearance [14]: 47 mL/min/kg | half-life [15]: 51 h | bioavailability [16]: 29.5% | AUC(0-t) [17]: 269 ng·h/mL | Vd [18]: 101 L/kg

CNC[C@H](CC1CCCCC1)NC(=O)N1CCC[C@@H]([C@@](O)(CCCCOC)c2cccc(Cl)c2F)C1
IC50 (Renin [12]): 0.73 nM | IC50 (Renin [13]): 9.4 nM

CNC[C@H](CC1CCCCC1)NC(=O)N1CCC[C@@H]([C@@H](OCCNC(=O)OC)c2cccc(Cl)c2)C1.O=C(O)/C=C/C(=O)O
Vd [19]: 19 L/kg | half-life [2]: 23.3 h | Vd [20]: 9.8 L/kg | AUC(0-t) [21]: 130 ng·h/mL | clearance [22]: 36 mL/min/kg | AUC(0-t) [23]: 301 ng·h/mL | bioavailability [24]: 9.4% | half-life [25]: 16.2 h | bioavailability [26]: 9.9%
